This note sets out measurements from ChEMBL document CHEMBL2401663, “(Biphenyl-4-yl)methylammonium chlorides: potent anticonvulsants that modulate Na+ currents” (J Med Chem, 2013).

The structures appear in SMILES notation. Calls of active or inactive are those of the source. The rule behind the calls is not given here.

In data set [1] the test system is Rattus norvegicus. The data set is described as follows: Anticonvulsant activity against po dosed albino Sprague-Dawley rat after 0.25 to 4 hrs by maximal electroshock seizure test. The class given is functional. A digest of the protocol:
(§1)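 Male albino Sprague-Dawley rats dosed ip or orally under the NIH Anticonvulsant Screening Program, tested by maximal electroshock seizure.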

The subject of data set [2] is Mus musculus. The data set is described as follows: Anticonvulsant activity against ip dosed albino CF1 mouse after 0.5 to 1 hr by 6 Hz psychomotor seizure test. The class given is functional.
Data set [3] concerns Rattus norvegicus. Kind of data set: Anticonvulsant activity against ip dosed albino Sprague-Dawley rat after 0.25 to 4 hrs by maximal electroshock seizure test. The class given is functional. In outline:
as §1
In general terms: Protection in the maximal electroshock model is a classic sign of anticonvulsant action.

The nature of data set [4]: Toxicity in ip dosed albino CF1 mouse after 0.25 to 4 hrs by rotorod test. The class given is organism-based. To be noted: in vivo. (In general: In the rotarod test animals must keep their balance on a rotating rod.)
Data set [5] relates to Mus musculus. Kind of data set: Anticonvulsant activity against ip dosed albino CF1 mouse after 0.5 to 4 hrs by subcutaneous pentylenetetrazol test. The class given is functional.
Data set [6] in a line: Toxicity in po dosed albino Sprague-Dawley rat assessed as behavioral toxicity after 0.25 to 4 hrs. The class given is organism-based. Particulars: in vivo. A digest of the protocol:
(§2)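 Male albino Sprague-Dawley rats dosed ip or orally, scored for behavioral toxicity (neurological impairment). TD50 is in mg/kg, taken at the time of peak effect.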

Data set [7] concerns Mus musculus. Kind of data set: Anticonvulsant activity against ip dosed albino CF1 mouse after 0.25 to 0.5 hrs by maximal electroshock seizure test. The class given is functional.
The nature of data set [8]: Toxicity in ip dosed albino Sprague-Dawley rat assessed as behavioral toxicity after 0.25 to 4 hrs. The class given is organism-based. Particulars: in vivo. A digest of the protocol: as §2
For data set [9], the system named is Mus musculus. Kind of data set: Anticonvulsant activity against ip dosed albino CF1 mouse after 1 hr by 6 Hz psychomotor seizure test. The class given is functional.
The subject of data set [10] is Mus musculus. Kind of data set: Anticonvulsant activity against ip dosed albino CF1 mouse after […] by maximal electroshock seizure test. The class given is functional.
Data set [11] has as its system Rattus norvegicus. Kind of data set: Anticonvulsant activity against po dosed albino Sprague-Dawley rat […] by maximal electroshock seizure test. The class given is functional. A digest of the protocol: as §1
The species entered for data set [12] is Rattus norvegicus. Kind of data set: Protective index, ratio of TD50 for albino Sprague-Dawley rat to ED50 for albino Sprague-Dawley rat. The class given is functional. A digest of the protocol:
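Protective index is TD50/ED50, both from orally dosed male Sprague-Dawley rats. TD50 is for behavioral toxicity and ED50 is for maximal electroshock seizure.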

The test system of data set [13] is Mus musculus. The data set is described as follows: Toxicity in ip dosed albino CF1 mouse after 6 hrs by rotorod test. The class given is organism-based. To be noted: in vivo.
For data set [14], the species on record is Rattus norvegicus. The data set is described as follows: Inhibition of Na+ channel in rat embryonic cortical neurons assessed as fast inactivation at 20 uM by whole cell voltage clamp technique (reference value: -53.9 +/- 1.2 mV). In outline: (§3)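 Embryonic day 19 rat cortical neurons by whole-cell voltage clamp at room temperature, with protocols mostly as for CAD cells. 20 μM compared with 0.1% DMSO. Activation from 15-ms pulses, −70 to +80 mV; conductance G = I/(Vm − Vrev); Boltzmann fits giving V1/2 and k. Mean ± SEM; ANOVA with post-hoc test.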

Data set [15] deals with CAD. The data set is described as follows: Inhibition of Na+ channel in mouse CAD cells assessed as hyperpolarizing shift at 30 uM by whole cell voltage clamp technique (reference value: -71.6 +/- 0.6 mV). The class given is cell-based. A digest of the protocol:
(§4)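 Steady-state fast inactivation in CAD cells by whole-cell voltage clamp at room temperature. Cells held at −80 mV, given 500-ms prepulses from −120 to −10 mV in 10-mV steps, then a 20-ms step to 0 mV. Curves fitted with a single Boltzmann; V1/2 shift compared with 0.1% DMSO by ANOVA and Dunnett's test. Mean ± SEM.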

In data set [16] the test system is Mus musculus. The data set is described as follows: Anticonvulsant activity against ip dosed albino CF1 mouse after 4 hrs by subcutaneous pentylenetetrazol test. The class given is functional. Particulars: albino CF1, 4 h.
Data set [17] is filed under the species Rattus norvegicus. The data set is described as follows: Inhibition of Na+ channel in rat embryonic cortical neurons assessed as frequency-dependent inactivation at 20 uM by whole cell voltage clamp technique relative to control.
The test system of data set [18] is CAD. The data set is described as follows: Inhibition of Na+ channel in mouse CAD cells assessed as hyperpolarizing shift at 1 uM by whole cell voltage clamp technique (reference value: -71.6 +/- 0.6 mV). The class given is cell-based. In outline:
as §4

In data set [19] the test system is CAD. The data set is described as follows: Inhibition of Na+ channel in mouse CAD cells assessed as fast inactivation by whole cell voltage clamp technique. The class given is cell-based. In outline:
as §4

The test system of data set [20] is Rattus norvegicus. The data set is described as follows: Toxicity in ip dosed albino Sprague-Dawley rat assessed as behavioral toxicity after 2 hrs. The class given is organism-based. Particulars: in vivo. A digest of the protocol: as §2
The test system of data set [21] is CAD. The data set is described as follows: Inhibition of Na+ channel in mouse CAD cells assessed as frequency-dependent inactivation at 10 uM by whole cell voltage clamp technique relative to control. The class given is cell-based. In outline:
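Frequency (use)-dependent inhibition of Na+ currents in CAD cells by whole-cell voltage clamp at room temperature. Current trend and amplitude at 10 μM compared with control.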

The subject of data set [22] is Mus musculus. Kind of data set: Anticonvulsant activity against ip dosed albino CF1 mouse after 0.5 hrs by maximal electroshock seizure test. The class given is functional.
The subject of data set [23] is Rattus norvegicus. The data set is described as follows: Anticonvulsant activity against po dosed albino Sprague-Dawley rat after 2 hrs by maximal electroshock seizure test. The class given is functional. A digest of the protocol:
as §1

Data set [24] is filed under the species Rattus norvegicus. Kind of data set: Inhibition of Na+ channel in rat embryonic cortical neurons assessed as slow inactivation at 20 uM by whole cell voltage clamp technique. In outline:
as §3

Data set [25] concerns Rattus norvegicus. The data set is described as follows: Anticonvulsant activity against ip dosed albino Sprague-Dawley rat after 2 hrs by maximal electroshock seizure test. The class given is functional. A digest of the protocol:
as §1

Data set [26] is filed under the species Rattus norvegicus. Kind of data set: Inhibition of Na+ channel in rat embryonic cortical neurons assessed as steady state activation at 20 uM by whole cell voltage clamp technique relative to control. In outline: as §3
Data set [27] in a line: Inhibition of Na+ channel in mouse CAD cells assessed as slow inactivation by whole cell voltage clamp technique. The class given is cell-based. A digest of the protocol: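 CAD cells (Ham's F12/EMEM, 8% FBS, 37 °C, 5% CO2) by whole-cell voltage clamp at room temperature. Na+ channel slow inactivation measured at −50 mV; IC50 is the concentration at which half of the channels reach a slow-inactivated state.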

Data set [28] relates to Mus musculus. Kind of data set: Anticonvulsant activity against ip dosed albino CF1 mouse after 0.25 to 4 hrs by subcutaneous pentylenetetrazol test. The class given is functional.
The test system of data set [29] is Mus musculus. The data set is described as follows: Anticonvulsant activity against ip dosed albino CF1 mouse after 1 to 4 hrs by 6 Hz psychomotor seizure test. The class given is functional.
Data set [30] concerns Mus musculus. The data set is described as follows: Anticonvulsant activity against ip dosed albino CF1 mouse after 0.25 to 4 hrs by maximal electroshock seizure test. The class given is functional.
The test system of data set [31] is Rattus norvegicus. Kind of data set: Anticonvulsant activity against ip dosed albino Sprague-Dawley rat after […] by maximal electroshock seizure test. The class given is functional.
Data set [32] deals with Mus musculus. The data set is described as follows: Anticonvulsant activity against ip dosed albino CF1 mouse after 2 hrs by subcutaneous pentylenetetrazol test. The class given is functional. To be noted: albino CF1, 2 h.
Data set [33] deals with Mus musculus. The data set is described as follows: Anticonvulsant activity against ip dosed albino CF1 mouse after 4 hrs by maximal electroshock seizure test. The class given is functional.

In the case of `Cl.NCc1ccc(-c2ccccc2)cc1`, the ED50 (commonly the midpoint of the dose-response relation) in the data set on Rattus norvegicus [1] was greater than 30 mg/kg; in the data set on Mus musculus [2], 100 mg/kg; in the data set with Rattus norvegicus [3] it was greater than 30 mg/kg; in the data set with Mus musculus [5], greater than 300 mg/kg; in the data set with Mus musculus [7], 30 mg/kg. Further, the TD50 (as a rule, the dose at which the toxic effect under study appears in half of the subjects) in data set [4] is greater than 100 mg/kg; in [6] it was greater than 30 mg/kg; in [8], greater than 30 mg/kg.
For the compound `COc1cccc(-c2ccc(CN)cc2)c1.Cl`, the 50% effective dose (ED50) in the data set on Rattus norvegicus [1] is greater than 30 mg/kg; in the data set with Rattus norvegicus [3] it was greater than 30 mg/kg; in the data set on Mus musculus [5] it was greater than 100 mg/kg; with Mus musculus [9], 100 mg/kg; with Mus musculus [10], less than 100 mg/kg. The TD50 in [4] is greater than 100 mg/kg; in data set [6], greater than 30 mg/kg; in [8], greater than 30 mg/kg.
In the data set with Rattus norvegicus [11], `O=C1NC(=O)C(c2ccccc2)(c2ccccc2)N1` [PHENYTOIN] registered a 50% effective dose (ED50) of 30 mg/kg.
In the case of `Cl.NCc1ccc(-c2cccc(OC(F)(F)F)c2)cc1`, the “Ratio TD50/ED50” value in the data set filed under Rattus norvegicus [12] is given as greater than 57. The TD50 with Mus musculus [13] is 81 mg/kg; with Rattus norvegicus [20], 72 mg/kg; in [6], greater than 500 mg/kg. The results for the V1/2 in the data set listed under Rattus norvegicus [14], with CAD [15] and with CAD [18] were -69.6 mV, 26.5 mV and 11.2 mV, respectively. The ED50 stood at 81 mg/kg in the data set with Mus musculus [16]; 43 mg/kg in the data set on Mus musculus [9]; 25 mg/kg with Mus musculus [22]; 8.7 mg/kg with Rattus norvegicus [23]; 16 mg/kg in the data set with Rattus norvegicus [25]. Moreover, the inhibition result in the data set listed under Rattus norvegicus [17], in the data set with CAD [19], with CAD [21] and in the data set listed under Rattus norvegicus [26] was “inactive” each time. For the same compound, the inhibition entry in the data set listed under Rattus norvegicus [24] is “Active”. In addition, the IC50 – broadly, the concentration that inhibits the measured activity by half – in data set [27] was 2700 nM.
As to `Cl.NCc1ccc(-c2ccc(Cl)cc2)cc1`, the ED50 with Rattus norvegicus [1] was greater than 30 mg/kg; in the data set on Rattus norvegicus [3], greater than 30 mg/kg; in the data set with Mus musculus [28] it was greater than 50 mg/kg; in the data set on Mus musculus [29] it was less than 100 mg/kg; in the data set on Mus musculus [30], greater than 50 mg/kg. In addition, the TD50 in data set [4] is greater than 50 mg/kg; in data set [6] it was greater than 30 mg/kg; in [8], greater than 30 mg/kg.
Take `Cl.NCc1ccc(-c2cccc(F)c2)cc1`: the ED50 in the data set with Rattus norvegicus [1] is greater than 30 mg/kg; in the data set with Rattus norvegicus [31] it was 65 mg/kg; in the data set on Mus musculus [9], 50 mg/kg; with Mus musculus [32], 50 mg/kg; in the data set on Mus musculus [30], greater than 50 mg/kg. Moreover, the TD50 is greater than 100 mg/kg in data set [4], greater than 30 mg/kg in [6] and greater than 65 mg/kg in [8].
Regarding `Cl.NCc1ccc(-c2ccc(F)cc2)cc1`, the ED50 in the data set on Rattus norvegicus [1] was greater than 30 mg/kg; in the data set on Mus musculus [33], 50 mg/kg; in the data set with Rattus norvegicus [3] it was greater than 30 mg/kg; in the data set with Mus musculus [28] it was greater than 50 mg/kg; with Mus musculus [29] it was less than 100 mg/kg. For the same compound, the TD50 was greater than 50 mg/kg in data set [4], greater than 30 mg/kg in [6] and greater than 30 mg/kg in data set [8].
